Source: PubChem (several laboratories)
SR-BI DiI-HDL act: SR-BI HDL lipid transfer activation | CHO ldlA[mSR-BI] cells, DiI-HDL uptake fluorescence, 3 h; 100 = double the neutral-control signal | activation, % at 12.5 µM | actives 0.096% (n = 320,000) | AID 504775;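 active = mean replicate activation of at least 60% and every replicate at or above 60%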;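 note: 0% = median plate neutral-control signal and 100% = twice that signal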
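system = CHO ldlA[mSR-BI] cells, LDL receptor-null, SR-BI overexpressing | medium = Ham's F12 with 0.5% BSA, HEPES 25 mM, pH 7.4 | probe or stimulus = DiI-HDL 10 µg/mL | compound dosing = single-point compound dose | incubation = compound exposure 3 h, 37 °C | technique = DiI fluorescence, bottom read | read-out = cell-associated DiI fluorescence as measure of HDL uptake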
SR-BI DiI inh: inhibitors of mouse SR-BI mediated HDL lipid uptake; ldlA[mSR-BI] CHO cells, DiI-HDL uptake fluorescence, 3 h; AID 488896; inhibition, % at 12.5 µM; actives 0.96% (n = 320,000);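 active = mean replicate inhibition of at least 70% and a set share of replicates each scoring 70 or more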;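 note: 0% = median of neutral control wells and 100% = median of positive control wells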
SMARCA2 activ: increases SMARCA2 function in MMTV reporter cells. AID 652017. actives 1% (n = 370,000). MG213 cells, MMTV-luciferase reporter, dexamethasone, overnight. activation, % at 9.1 µM; in the data active = activation above about 7.8%;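 note: 0% = vehicle wells and 100% = reference activator wells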
AHR act: human AHR activation; P35869; AHR-responsive luciferase reporter cells, luminescence; activation, % at 5 µM; actives 2.5% (n = 320,000); AID 2796; in the data active = activation above about 47%;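 note: 0% = vehicle wells and 100% = reference agonist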
Target sequence (P35869 whole entry, looked up): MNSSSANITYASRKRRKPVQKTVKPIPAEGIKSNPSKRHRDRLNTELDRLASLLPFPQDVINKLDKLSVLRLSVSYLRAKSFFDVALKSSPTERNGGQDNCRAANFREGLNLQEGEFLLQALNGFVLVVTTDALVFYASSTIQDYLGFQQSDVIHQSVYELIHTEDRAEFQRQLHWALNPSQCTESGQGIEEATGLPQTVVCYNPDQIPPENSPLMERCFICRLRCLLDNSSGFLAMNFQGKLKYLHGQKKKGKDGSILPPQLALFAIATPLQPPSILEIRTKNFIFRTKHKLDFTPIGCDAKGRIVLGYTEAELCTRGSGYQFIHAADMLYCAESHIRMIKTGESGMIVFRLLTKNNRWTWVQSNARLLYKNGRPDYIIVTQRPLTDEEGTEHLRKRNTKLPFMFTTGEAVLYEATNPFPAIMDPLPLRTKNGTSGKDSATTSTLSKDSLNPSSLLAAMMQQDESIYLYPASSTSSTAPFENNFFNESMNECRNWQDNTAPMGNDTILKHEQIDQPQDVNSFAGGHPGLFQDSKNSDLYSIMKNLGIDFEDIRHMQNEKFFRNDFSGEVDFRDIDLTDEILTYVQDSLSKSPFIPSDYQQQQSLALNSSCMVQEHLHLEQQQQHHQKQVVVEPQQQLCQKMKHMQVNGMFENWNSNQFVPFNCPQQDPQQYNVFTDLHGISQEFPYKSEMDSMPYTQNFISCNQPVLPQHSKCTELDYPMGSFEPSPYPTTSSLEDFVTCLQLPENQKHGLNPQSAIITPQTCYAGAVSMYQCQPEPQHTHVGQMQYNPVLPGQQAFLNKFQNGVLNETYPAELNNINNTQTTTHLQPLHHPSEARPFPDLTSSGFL
Hep lipid drop: modulators of hepatic lipid droplet formation | AID 1656 | AML12 mouse hepatocytes, oleate lipid droplets, BODIPY imaging | inhibition, % at 6.5 µM | actives 0.4% (n = 240,000);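 active = lipid droplet intensity inhibited by at least 50%, with more than 500 cells counted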
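System: AML12 hepatocytes (mouse). Probe or stimulus: oleic acid at 100 µM to induce lipid droplet formation. Times: overnight treatment with compound plus oleate. Detection: Image-based BODIPY and DAPI two-channel analysis. Evaluation: percent inhibition of filter-corrected integrated lipid droplet intensity per well.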
CR mimetic SO: lowers age-related superoxide in aged yeast cells | actives 0.18% (n = 330,000) | S. cerevisiae aged cells, superoxide DHE fluorescence; active compounds read low | AID 2690 | superoxide response (% of plate mean), % at 10 µM;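 active = superoxide response under a set limit, about three screen SD below normal, cut at about 65% in these data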;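 note: yeast aged for seven days with compound at 30 °C before DHE staining; 100% = average MFI of all compound-treated wells on the plate with controls excluded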
AHR act cf: human AHR activation, confirmation; actives 87% (n = 2,300); human cells, AHR-responsive luciferase reporter, luminescence; activation, % at 9 µM; AID 2845; shares compounds with AHR act; in the data active = activation above about 49%;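 note: HepG2 hepatoma cells carrying a DRE-driven firefly luciferase reporter; 0% = vehicle wells and 100% = reference agonist wells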
PXR act counter: PXR activation, counter-screen for AHR activators. cell-based PXR reporter, luciferase luminescence. shares compounds with AHR act. actives 88% (n = 2,300). AID 434939. activation, % at 11.6 µM; in the data active = activation above about 11%;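 note: human hepatoma DPX-2 cells expressing full-length human PXR; 0% = DMSO and 100% = reference agonist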
Active calls of the source: *; x = not tested or not shown. Only some compounds are listed: those with a hit (about 4.3% of all), similar ones and a draw of the others.

SMILES | SR-BI DiI-HDL act | SR-BI DiI inh | SMARCA2 activ | AHR act | Hep lipid drop | CR mimetic SO | AHR act cf | PXR act counter
CC(=O)Nc1ccc(OS(=O)(=O)c2c(C)cc(C)cc2C)cc1 | -1.0 | 14.5 | -2.0 | 10.1 | -16.3 | 75.2 | x | x
CC1=NN(c2ccccc2)C(=O)/C1=C/c1cccs1 | 24.3 | -24.3 | -1.4 | 83.8* | 0.9 | 96.0 | 86.5* | 36.8*
C=C(C)CNC(=S)N/N=C(\C)c1ccc(-n2ccnc2)cc1 | 9.6 | -9.6 | -2.6 | 93.6* | -42.4 | 87.3 | 97.7* | 36.0*
c1ccc(Nc2nc(N3CCOCC3)nc(N3CCOCC3)n2)cc1 | -34.9 | 34.9 | 2.1 | -1.1 | 31.2 | 105.8 | x | x
CC12CCC(=O)N1C(C(=O)Nc1nc3c(F)cc(F)cc3s1)CS2 (stereo unspecified) | x | 0.5 | 0.3 | 97.4* | -5.8 | 95.7 | 79.3* | 151.5*
CCCN1C(=O)c2n[nH]c(C(C)C)c2C1c1cccc(C(F)(F)F)c1 (stereo unspecified) | x | x | -0.3 | x | x | x | x | x
CCOc1ccc(C(C)=O)cc1CN1C(=O)NC2(CCCCCC2)C1=O | 5.1 | -5.1 | -3.7 | 2.4 | -5.0 | 102.6 | x | x
Cc1cc(Nc2ccc(Br)cc2)n2nc(C)nc2n1 | -4.3 | 4.3 | -1.5 | 106.6* | 31.0 | 96.1 | 88.4* | x
COc1ccc(CN2CCNC(=O)C2CC(=O)NCc2csc(C)n2)c(F)c1 (stereo unspecified) | -10.4 | 10.4 | -0.8 | 0.8 | -39.0 | 85.7 | x | x
Cc1ccccc1/C=c1\s/c(=C\C(=O)C(C)(C)C)[nH]c1=O | -6.2 | 6.2 | -2.9 | 119.2* | 8.6 | 107.4 | 76.4* | 104.9*
S=c1[nH]nc(-c2cc(-c3ccco3)[nH]n2)n1-c1ccccc1 | -1.3 | 1.3 | -0.7 | 88.4* | x | 99.8 | 96.4* | 18.2*
COc1ccc(C#Cc2ccc3c(c2)c(=O)c2ccccc2n3C)cc1 | 3.3 | -3.3 | 0.4 | 91.2* | x | 105.7 | 102.6* | 14.1*
N#Cc1ccccc1NC(=O)COc1ccccc1C(=O)Nc1ccccc1 | -17.9 | 17.9 | -2.2 | 93.3* | x | 104.7 | 95.0* | 41.1*
O=C(c1ccncc1)N1CCC(Oc2cccnc2)CC1 | x | x | 2.9 | x | x | x | x | x
CN(C(=O)CCc1cn(C)c2ccccc12)c1ccc(Oc2cccnc2)cc1 | x | x | -3.7 | x | x | x | x | x
CCCCNC(=S)N/N=C1\C(=O)c2cccc3cccc1c23 | 11.0 | -11.0 | -2.2 | 29.7 | -22.9 | 96.9 | x | x
CCC(=O)Nc1cc(OC)c(NC(=O)c2ccccc2)cc1OC | -51.2 | 51.2 | -2.4 | 81.9* | 16.4 | 87.9 | 108.8* | x
COc1ccc(Cn2cc(CN3[C@@H](c4ccccc4)COc4cc(Br)ccc4S3(=O)=O)nn2)cc1 | x | x | 3.3 | x | x | x | x | x
c1ccc2c(c1)CCN(c1nc3ccccc3n3cnnc13)C2 | -11.4 | 11.2 | 1.4 | 85.7* | x | 105.4 | 66.4* | 19.0*
CCn1nnnc1SCC(=O)Nc1nc2ccccc2s1 | 13.4 | -13.4 | -1.1 | 86.1* | 12.0 | 92.5 | 61.1* | 42.0*
N#Cc1ccc(OC[C@@H](O)CN2CCC(C(O)(c3ccccc3)c3ccccc3)CC2)cc1F | x | x | -2.7 | x | x | x | x | x
CCc1nnc(NC(=O)c2sc3nc4c(cc3c2N)CCCCC4)s1 | 16.8 | -16.8 | 5.8 | 123.7* | 11.6 | 114.9 | 29.2 | 35.7*
O=C(COC(=O)C1CCC(=O)N1)Nc1cccc([N+](=O)[O-])c1 (stereo unspecified) | -12.2 | 12.2 | 6.9 | 1.5 | x | 89.5 | x | x
O=C(O)C1Cc2c([nH]c3ccccc23)C(c2ccc3c(c2)OCO3)N1 (stereo unspecified) | -4.0 | 4.0 | 3.9 | 90.5* | x | 81.4 | 72.6* | 12.3*
O=C(NC(=S)NCCc1ccccc1)c1cccc(Cl)c1 | 12.8 | -12.8 | 2.3 | 124.3* | -4.5 | 97.7 | 138.8* | 18.8*
Cc1c(C(=O)N2CCCCC2)oc2ccccc12 | -14.9 | 14.9 | 4.4 | 5.2 | x | 98.1 | x | x
Fc1ccc2nc(Nc3nc4cc5c(cc4s3)OCO5)sc2c1 | -4.6 | 4.6 | 3.4 | 119.3* | 12.0 | 98.9 | 80.0* | 19.2*
